Screening data from PubChem BioAssay.
Rows were chosen to be rich in hits. Some 1.5% of all compounds tested hit in one or more screens of this group.
MITF TRPM1 HTS = activators of MITF-driven TRPM1 promoter reporter, primary screen, cell-based, SK-MEL-5, luciferase, single point. activation, % at 12.5 µM. SK-MEL-5 TRPM1-promoter luciferase, 24 h; % of positive control, neutral wells = 0. hit rate 0.75% among 300,000;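 active = mean activation of at least 80% with every replicate also reaching 80%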
Wnt bcat act = Wnt/beta-catenin pathway activators, primary screen, cell-based, plate reader, single point; Wnt/beta-catenin reporter cell assay, activator; activation, % at 9.35 µM; hit rate 1.2% among 300,000; AID 743398, 2014; in the data active = activation above about 30%, passing the limit was not always enough
Cneo AK release = Cryptococcus neoformans cell lysis inducers, primary screen, AK release luminescence, single concentration; C. neoformans lysis, adenylate kinase release luminescence, 4 h; normalised: neutral wells 0, clomiphene wells 100; lysis activity, % at 15 µM; hit rate 0.2% among 360,000;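 active = mean lysis activity across replicates of at least 80%, whatever share of replicates individually reach that level; inactive = mean lysis activity below 80%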
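Test system: log-phase Cryptococcus neoformans yeast cells; Quantity: yeast cell density of 5 × 10^6 cells/mL; Buffer or medium: YPD; Doses: single compound concentration per well; Timing: 4 h at 37 °C static, read 1 h later; Measured by: AK luminescence; Read-out basis: lysis from increased AK signal; Control set: Clomiphene as positive control.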
PGC1a acetyl inh = inhibitors of PGC1a acetylation signal, primary screen, cell-based, U2OS, AlphaScreen, inhibitor mode. inhibition, % at 15.6 µM. AlphaScreen anti-acetyl-lysine; with virally co-expressed GCN5 acetyltransferase. hit rate 0.17% among 350,000;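 active = every replicate shows inhibition of at least 40%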
Numbers stand for hits; . = inactive; ? = inconclusive; / = no result shown.

SMILES	MITF TRPM1 HTS	Wnt bcat act	Cneo AK release	PGC1a acetyl inh
Cc1nn(-c2ccc3ccccc3c2)c(=O)c2ccccc12	.	61	.	.
O/N=C/c1cn(-c2ccccc2)nc1-c1cccnc1	.	.	.	.
COc1ccc(C(=O)/C(=C/N(C)C)S(=O)(=O)c2ccccc2)cc1	94.0	.	/	/
CNC[C@H]1OCCCC[C@H](C)Oc2ccc(NS(=O)(=O)c3cn(C)cn3)cc2C(=O)N([C@H](C)CO)C[C@@H]1C	/	/	.	.
Cc1noc(C)c1NC(=O)N(C)C[C@@H]1Oc2ccc(NC(=O)CCN3CCOCC3)cc2C(=O)N([C@@H](C)CO)C[C@H]1C	/	/	.	.
C[C@H]1CN([C@@H](C)CO)C(=O)CCCn2nncc2CO[C@@H]1CN(C)Cc1cccc(C(F)(F)F)c1	/	.	.	.
Cc1ccc(NC(=O)c2cc3ccccc3o2)nc1	.	64.7	/	.
C[C@@H]1CCCCO[C@@H](CN(C)C(=O)Cc2ccccc2)[C@@H](C)CN([C@H](C)CO)C(=O)c2cc(NS(=O)(=O)c3ccccc3)ccc2O1	/	/	/	.
Cc1noc(/C=C/N(C)C)c1S(=O)(=O)N(C)CC(=O)NC1CCCCC1	.	/	/	43
COc1ccccc1-c1ccc([C@@H]2[C@H]3CN(C(=O)c4cccnc4)CCCCN3[C@H]2CO)cc1	/	/	.	.
CCOc1ccc2nc(NC(=O)CSCC(=O)Nc3cc(C)on3)sc2c1	104	?	.	/
CNC[C@@H](CC1CCCCC1)NC[C@H](CC(C)C)NCCc1cccc(C(F)(F)F)c1	.	.	.	88
C[C@H]1CCCCO[C@@H](CN(C)Cc2ccccc2)[C@@H](C)CN([C@@H](C)CO)C(=O)c2cc(NC(=O)c3ccncc3)ccc2O1	/	/	.	.
Cc1ccc(-n2nc3ccc(NC(=O)C(C)C)cc3n2)cc1	111	.	.	.
COc1ccc(-c2c(C)nn(-c3ccccc3)c2N)cc1	102.8	.	/	.
CCn1c(SCC(=O)c2ccccc2)nnc1-c1cnccn1	/	35.9	.	.
Cc1cccc(C)c1NC(=O)CN	.	44.8	.	.
O=C(CC1CC1)N[C@H]1CC[C@@H](CCNS(=O)(=O)c2ccc(Cl)cc2)O[C@@H]1CO	/	/	.	67
Cc1cccc(-c2noc(CSc3ccccc3)n2)c1	86.7	.	.	.
CCS(=O)(=O)Nc1ccc2c(c1)C(=O)N(C)[C@H]1CC[C@H](CC(=O)OC)O[C@H]1CO2	/	/	.	.
COc1ccc(/C=C/C2=Nc3ccccc3NC(C)(C)C2)cc1OC	?	40	/	.
CNC(=O)c1ccc(-c2cc3onc(-c4ccccc4)c3c(=O)n2C)cc1	96	43	.	.
O=C(NCC[C@@H]1CC[C@H](NS(=O)(=O)c2cccc(F)c2)[C@H](CO)O1)C1CCOCC1	/	/	.	.
COc1ccc2c3c([nH]c2c1)[C@H](CO)N(Cc1ccccc1)CC31CCN(CC2CC2)CC1	/	/	/	.
CC(=O)c1cccc(NC(=S)NC(=O)c2ccc(Cl)cc2)c1	97	.	/	/
SMILES	MITF TRPM1 HTS	Wnt bcat act	Cneo AK release	PGC1a acetyl inh
O=C(N/N=C/c1ccccc1Cl)c1ccc(F)cc1	.	/	.	.
O=C(c1ccc2c(c1)OCO2)N1CCCCN2[C@H](C1)[C@@H](c1ccc(-c3ccccc3)cc1)[C@@H]2CO	/	/	.	.
CCCCN(C)C(=O)c1cc2cc3cc(OC)ccc3nc2o1	.	44	/	/
C[C@H]1CN([C@@H](C)CO)S(=O)(=O)c2ccc(-c3cncnc3)cc2O[C@@H]1CN(C)C(=O)CN(C)C	/	/	.	.
COc1ccc(-c2csc(Nc3ncccn3)n2)cc1C	.	38	.	.
CCCCCc1ccc(-c2cn(CC3CCCCC3)nn2)cc1	.	.	.	.
Cc1c(C(=O)Nc2nccs2)oc2ccccc12	/	79.6	.	.
C[C@@H]1CN([C@@H](C)CO)S(=O)(=O)c2ccc(/C=C/c3ccccc3)cc2O[C@H]1CN(C)C(=O)NC1CCCC1	/	/	.	.
COc1ccc(S(=O)(=O)Nc2ccc3c(c2)C(=O)N([C@H](C)CO)C[C@H](C)[C@H](CN(C)S(C)(=O)=O)OCCCC[C@H](C)O3)cc1	/	/	.	.
O=C(Nc1nc2ccc(Cl)cc2s1)C1CC1	/	60.2	.	.
CC(=O)c1ccc(NC(=O)c2cc3ccccc3o2)cc1	.	39	.	.
C[C@H](CO)N1C[C@H](C)[C@H](CN(C)S(=O)(=O)c2ccc(Cl)cc2)Oc2ccc(NC(=O)Nc3ccc(F)cc3)cc2CC1=O	/	/	.	.
C[C@@H]1CN([C@H](C)CO)C(=O)CCCn2cc(nn2)CO[C@H]1CN(C)Cc1cccc2c1OCCCO2	/	/	.	.
O=C(NN=Cc1ccccc1Cl)c1ccccc1	/	62.9	.	/
c1csc(-c2cnc3ccccc3n2)c1	/	55.3	.	.
CC(C)NC(=O)N(C)C[C@@H]1OCCCC[C@@H](C)Oc2ccc(NC(=O)Cc3ccccc3)cc2C(=O)N([C@@H](C)CO)C[C@H]1C	/	/	.	.
Cc1ccc(S(=O)(=O)N[C@H]2CC[C@H](CCNC(=O)C3CCCC3)O[C@@H]2CO)cc1	/	/	95	.
COc1ccc(-c2csc(N3CCSCC3)n2)cc1	.	?	.	.
c1ccc(Nc2nc(-c3ccncc3)cs2)cc1	144	/	.	.
CC(=O)c1sc(NC(=O)c2ccc(F)cc2)nc1-c1ccccc1	.	.	/	.
Cc1cccc(NC(=O)Nc2ccc3c(c2)N(C)C(=O)CS3)n1	90.6	.	.	.
CC(C)CC#Cc1ccc2c(c1)O[C@@H](CN(C)C(=O)Nc1ccccc1F)[C@@H](C)CN([C@H](C)CO)S2(=O)=O	/	/	.	.
FC(F)Oc1ccc(N=C2SCC3CCCCN23)cc1 (configuration not stated)	94.3	.	.	/
Cc1cc(=O)oc2cc(OCc3ccccc3)ccc12	.	.	.	.
Cc1oc(-c2cccc(F)c2)nc1CN1CCCN(C(=O)c2ccco2)CC1	.	.	.	.
O=C(C[C@@H]1CC[C@@H](NC(=O)c2cccc(F)c2)[C@H](CO)O1)NCCN1CCCC1	/	/	.	.
